Here are results for 1 molecule from ChEMBL document CHEMBL4431376, “CZ415, a Highly Selective mTOR Inhibitor Showing in Vivo Efficacy in a Collagen Induced Arthritis Model” (ACS Med Chem Lett, 2016).

In brackets after ≈: the same amount, converted by molar mass. Bounds are passed on as bounds.

Series [1] relates to Lymphoma cell line. The experiment in a line: Genotoxicity in mouse lymphoma cells in presence of rat liver S9 fraction. The class given is toxicity, cell-based.
Series [2] deals with Voltage-gated inwardly rectifying potassium channel KCNH2 (Homo sapiens, UniProt Q12809). The experiment in a line: Inhibition of human ERG expressed in HEK293 cells by whole cell patch clamp assay. The format is cell-based. The procedure, abridged:
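hERG measured by whole-cell patch clamp in HEK293 cells, reported as IC50.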
Background: Patch clamp records ionic current or voltage across a cell membrane.

The nature of series [3]: Intrinsic clearance in pooled cryopreserved dog hepatocytes at 1 uM incubated up to 90 mins by LC-MS/MS analysis. The format is ADME, cell-based, Canis lupus familiaris, Hepatocyte. Particulars: 1.5 h; call rule not given here. The procedure, abridged:
(§1)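 Metabolic stability was assessed in liver microsomes (rat, dog, human) and hepatocytes (dog, human). Intrinsic clearance was calculated as μL/min/g liver.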

The target in series [4] is Cytochrome P450 2D6 (Homo sapiens, UniProt P10635). Put plainly: Inhibition of CYP2D6 in human liver microsomes. The class given is ADME. In general terms: Microsomes from liver hold many membrane-bound enzymes, among them those of drug oxidation.
Series [5] is described as follows: AUC in DBA/1 OlaHsd mouse immunized with bovine type2 collagen in Freund's complete adjuvant at 10 mg/kg, po bid administered starting on day 22 post immunization measured on day 31 post immunization. The class given is ADME, organism-based. The conditions noted are these: in vivo. The procedure, abridged: (§2)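 Blood drug levels were measured on study day 31 in CIA mice dosed at 10 mg/kg PO bid (n = 10), with vehicle 5% DMSO/95% (10% kleptose). AUC and Cmax were derived from these levels. Time above EC50 was judged against the human whole-blood IFNγ assay EC50 and the anti-CD3 mouse PK/PD EC50.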

Series [6] can be described thus: Oral bioavailability in Sprague-Dawley rat at 3 mg/kg administered through gavage measured up to 8 hrs by LC-MS/MS analysis. The format is ADME, organism-based. The conditions noted are these: in vivo. The procedure, abridged: (§3)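 Rats (n = 3 per route) given a 1 mg/kg intravenous bolus or 3 mg/kg as an oral solution. Vehicle was 5% DMSO/95% (10% Kleptose). Plasma concentration was followed over time to derive PK parameters and oral bioavailability. Clearance was also expressed relative to liver blood flow.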

Series [7] in a line: Intrinsic clearance in pooled dog liver microsomes at 1 uM incubated up to 40 mins in presence of NADPH by LC-MS/MS analysis. The class given is ADME, Canis lupus familiaris, Microsome. The procedure, abridged: as §1
Series [8] in a line: Kinetic solubility of compound by chemiluminescent nitrogen detection method. The class given is physicochemical. Particulars: read-out: Kinetic_solubility. The procedure, abridged: (§4)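 logD measured at pH 7.4. Kinetic solubility measured by CLND. Solubility also measured in FaSSIF and FeSSIF biorelevant media.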
Series [9] in a line: Protein binding in human plasma. The format is ADME, cell-free. Particulars: read-out: PPB (converted). The procedure, abridged: (§5)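 Plasma protein binding was determined in rat, mouse and human plasma, expressed as % bound.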
A short description of series [10]: Blood clearance in Sprague-Dawley rat at 1 mg/kg, iv as bolus dose or 3 mg/kg, po administered through gavage measured up to 8 hrs by LC-MS/MS analysis. The class given is ADME, organism-based. The conditions noted are these: whole blood. The procedure, abridged: as §3
Series [11] can be described thus: Cmax in Sprague-Dawley rat at 3 mg/kg, po administered through gavage by LC-MS/MS analysis. The format is ADME, organism-based. Set-up: dose 3 mg/kg, route oral. Particulars: in vivo. The procedure, abridged:
as §3

A short description of series [12]: Intrinsic clearance in pooled rat liver microsomes at 1 uM incubated up to 40 mins in presence of NADPH by LC-MS/MS analysis. The format is ADME, Microsome. The procedure, abridged:
as §1

Series [13] can be described thus: Toxicity in DBA/1 OlaHsd mouse immunized with bovine type2 collagen in Freund's complete adjuvant assessed as body weight loss at 10 mg/kg, po bid administered starting on day 22 post immunization measured on day 26 post immunization. The class given is organism-based. Particulars: in vivo. The procedure, abridged: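 Semiestablished CIA design. Mice received bovine type II collagen at day 0 with a boost at day 21. Dosing at 10 mg/kg PO bid ran from day 22 to day 34, in 5% DMSO/95% (10% kleptose), n = 10 per group; normal controls n = 4. Paws were scored daily for erythema and swelling (0–5), summarized as AUC. Body weight was tracked over time.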

In series [14] the target is T1, Cytochrome P450 1A (Homo sapiens, UniProt P04798+P05177).
T1 sequence (P04798 whole entry): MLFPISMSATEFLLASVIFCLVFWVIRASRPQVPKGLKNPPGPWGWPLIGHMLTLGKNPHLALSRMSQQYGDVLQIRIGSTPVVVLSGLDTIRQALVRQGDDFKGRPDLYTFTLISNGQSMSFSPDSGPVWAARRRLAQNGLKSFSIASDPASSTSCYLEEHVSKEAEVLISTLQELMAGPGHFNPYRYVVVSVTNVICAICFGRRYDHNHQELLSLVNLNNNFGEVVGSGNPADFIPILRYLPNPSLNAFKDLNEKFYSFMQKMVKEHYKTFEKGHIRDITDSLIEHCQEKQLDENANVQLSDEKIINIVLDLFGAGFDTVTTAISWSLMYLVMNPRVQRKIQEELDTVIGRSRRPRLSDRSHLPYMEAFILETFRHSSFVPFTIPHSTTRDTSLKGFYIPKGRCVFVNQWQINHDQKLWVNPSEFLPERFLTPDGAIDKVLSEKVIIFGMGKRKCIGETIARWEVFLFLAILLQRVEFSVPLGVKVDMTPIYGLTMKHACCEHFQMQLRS
T1 sequence (P05177 whole entry): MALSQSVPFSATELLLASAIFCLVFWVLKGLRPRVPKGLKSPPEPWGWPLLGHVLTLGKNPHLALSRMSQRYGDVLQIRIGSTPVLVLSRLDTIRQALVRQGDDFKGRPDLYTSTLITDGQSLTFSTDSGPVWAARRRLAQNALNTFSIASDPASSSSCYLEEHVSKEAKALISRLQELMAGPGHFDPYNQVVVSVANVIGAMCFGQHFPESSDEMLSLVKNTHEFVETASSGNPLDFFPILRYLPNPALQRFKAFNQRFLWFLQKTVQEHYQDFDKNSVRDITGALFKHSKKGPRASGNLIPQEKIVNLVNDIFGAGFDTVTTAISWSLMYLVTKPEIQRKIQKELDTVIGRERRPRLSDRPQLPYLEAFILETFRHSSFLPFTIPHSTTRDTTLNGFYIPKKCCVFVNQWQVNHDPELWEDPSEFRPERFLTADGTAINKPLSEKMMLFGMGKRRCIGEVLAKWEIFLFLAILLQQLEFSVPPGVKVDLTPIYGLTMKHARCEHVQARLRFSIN
Put plainly: Inhibition of CYP1A in human liver microsomes.

Series [15] in a line: Apparent permeability from apical to basolateral side in human CaCo2 cells. Particulars: Caco-2. The class given is ADME, cell-based. The procedure, abridged:
(§6)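 Caco-2 monolayer permeability, measured as Papp in the apical-to-basolateral and basolateral-to-apical directions.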
For orientation: Caco-2 cells form a polarised layer with tight junctions and transporters.

Series [16] can be described thus: Plasma clearance in Sprague-Dawley rat at 1 mg/kg, iv as bolus dose or 3 mg/kg, po administered through gavage measured up to 8 hrs by LC-MS/MS analysis. The class given is ADME, organism-based. The procedure, abridged: as §3
Series [17] in a line: Apparent permeability from basolateral to apical side in human CaCo2 cells. The class given is ADME, cell-based. Particulars: Caco-2. The procedure, abridged: as §6
The subject of series [18] is Lymphoma cell line. The experiment in a line: Genotoxicity in mouse lymphoma cells in absence of rat liver S9 fraction. The class given is toxicity, cell-based.
A short description of series [19]: Protein binding in rat plasma. The format is ADME, cell-free. Particulars: read-out: PPB (converted). The procedure, abridged: as §5
Series [20] relates to Mus musculus. The experiment in a line: Time duration for free plasma concentration stays above invivo EC50 in DBA/1 OlaHsd mouse immunized with bovine type2 collagen in Freund's complete adjuvant at 10 mg/kg, po bid administered starting on day 22 post immunization measured on day 31 post immunization. The class given is ADME, organism-based. Particulars: in vivo. The procedure, abridged: as §2

A short description of series [21]: Solubility of compound in fasted state simulated intestinal fluid. The format is physicochemical. The procedure, abridged: as §4
In series [22] the target is T2, Cytochrome P450 2C8 (Homo sapiens, UniProt P10632).
T2 sequence (P10632 whole entry): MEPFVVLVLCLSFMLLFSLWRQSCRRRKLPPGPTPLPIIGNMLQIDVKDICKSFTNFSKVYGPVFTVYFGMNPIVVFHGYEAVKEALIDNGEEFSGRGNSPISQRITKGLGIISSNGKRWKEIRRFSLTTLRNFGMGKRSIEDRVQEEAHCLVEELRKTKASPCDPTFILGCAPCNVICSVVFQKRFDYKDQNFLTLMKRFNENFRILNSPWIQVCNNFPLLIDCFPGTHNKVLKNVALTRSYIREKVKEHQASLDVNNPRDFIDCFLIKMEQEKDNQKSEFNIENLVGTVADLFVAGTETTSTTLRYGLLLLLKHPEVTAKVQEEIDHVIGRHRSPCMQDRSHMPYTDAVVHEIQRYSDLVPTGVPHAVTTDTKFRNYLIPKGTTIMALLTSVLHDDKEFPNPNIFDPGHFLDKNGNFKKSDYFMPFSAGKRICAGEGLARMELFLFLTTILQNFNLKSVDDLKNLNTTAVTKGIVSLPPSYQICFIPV
Put plainly: Inhibition of CYP2C8 in human liver microsomes. The class given is ADME.

Series [23] is described as follows: Mean residence time in Sprague-Dawley rat at 1 mg/kg, iv as bolus dose or 3 mg/kg, po administered through gavage by LC-MS/MS analysis. The format is ADME, organism-based. The conditions noted are these: in vivo. The procedure, abridged:
as §3

Sequence of Voltage-gated inwardly rectifying potassium channel KCNH2 (Q12809 whole entry): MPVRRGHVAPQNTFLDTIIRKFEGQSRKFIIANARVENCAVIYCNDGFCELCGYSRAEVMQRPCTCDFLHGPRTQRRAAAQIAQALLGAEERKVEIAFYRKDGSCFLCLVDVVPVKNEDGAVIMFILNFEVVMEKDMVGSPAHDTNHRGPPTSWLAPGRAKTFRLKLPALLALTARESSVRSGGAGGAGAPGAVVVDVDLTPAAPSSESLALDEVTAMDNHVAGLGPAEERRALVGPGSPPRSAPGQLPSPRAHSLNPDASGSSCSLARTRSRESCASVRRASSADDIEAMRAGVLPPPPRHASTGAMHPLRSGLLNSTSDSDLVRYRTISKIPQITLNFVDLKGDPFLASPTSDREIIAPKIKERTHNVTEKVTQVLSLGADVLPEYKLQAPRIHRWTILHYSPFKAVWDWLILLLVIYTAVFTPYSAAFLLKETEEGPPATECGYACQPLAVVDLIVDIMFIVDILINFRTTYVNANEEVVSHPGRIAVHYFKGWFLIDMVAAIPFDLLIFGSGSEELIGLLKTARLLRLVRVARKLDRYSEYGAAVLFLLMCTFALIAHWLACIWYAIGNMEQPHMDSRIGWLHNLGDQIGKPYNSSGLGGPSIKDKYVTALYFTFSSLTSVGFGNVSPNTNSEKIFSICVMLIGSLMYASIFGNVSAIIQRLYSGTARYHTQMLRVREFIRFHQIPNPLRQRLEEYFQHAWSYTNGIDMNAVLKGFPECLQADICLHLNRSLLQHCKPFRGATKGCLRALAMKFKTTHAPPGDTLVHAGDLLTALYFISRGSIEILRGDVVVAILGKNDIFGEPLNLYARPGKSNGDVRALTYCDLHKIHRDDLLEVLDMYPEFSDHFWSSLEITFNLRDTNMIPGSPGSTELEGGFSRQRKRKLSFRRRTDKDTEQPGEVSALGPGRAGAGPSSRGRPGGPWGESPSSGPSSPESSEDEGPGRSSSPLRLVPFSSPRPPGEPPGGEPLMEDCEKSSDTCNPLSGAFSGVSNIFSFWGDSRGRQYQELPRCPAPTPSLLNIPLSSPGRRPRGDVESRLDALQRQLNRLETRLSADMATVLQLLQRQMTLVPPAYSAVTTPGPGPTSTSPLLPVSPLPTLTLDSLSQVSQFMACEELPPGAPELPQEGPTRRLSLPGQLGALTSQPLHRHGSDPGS
Sequence of Cytochrome P450 2D6 (P10635 whole entry): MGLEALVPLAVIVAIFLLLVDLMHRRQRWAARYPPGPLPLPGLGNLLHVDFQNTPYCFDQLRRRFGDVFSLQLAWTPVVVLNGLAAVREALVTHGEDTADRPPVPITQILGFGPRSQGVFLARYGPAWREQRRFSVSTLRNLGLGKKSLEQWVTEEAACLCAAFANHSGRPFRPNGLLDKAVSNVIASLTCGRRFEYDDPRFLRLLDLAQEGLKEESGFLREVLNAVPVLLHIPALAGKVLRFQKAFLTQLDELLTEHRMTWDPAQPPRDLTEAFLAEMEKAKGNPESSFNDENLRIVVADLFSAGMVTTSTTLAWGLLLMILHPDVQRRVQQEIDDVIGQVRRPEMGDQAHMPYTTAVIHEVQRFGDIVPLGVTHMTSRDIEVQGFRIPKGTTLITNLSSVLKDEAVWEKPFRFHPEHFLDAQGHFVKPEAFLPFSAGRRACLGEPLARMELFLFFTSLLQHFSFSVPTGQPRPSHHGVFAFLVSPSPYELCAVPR

In the case of `CCNC(=O)Nc1ccc(-c2nc(N3CCOC[C@@H]3C)c3c(n2)C(C)(C)S(=O)(=O)C3)cc1`, the Activity result in series [1], in series [13] and in [18] was “Non-Toxic” in each case. Besides, the IC50 in series [2] was determined as 48 µM. The results for the CLH in series [3], in series [7] and in series [12] were under 0.8 µL/min/g, under 1.1 µL/min/g and under 0.6 µL/min/g, respectively. Moreover, the “inhibition (INH)” value in [4], in series [14] and in series [22] was “Not Active” throughout. Also, the AUC in series [5] was 14 µM·h. The same molecule came in with a bioavailability in [6] of 44%. Besides, the solubility kinetic in series [8] is 150 µM (≈ 68.7 µg/mL). Further, the fraction unbound in series [9] is 0.19; in series [19], 0.31. Besides, the clearance in [10] was found to be 41 mL/min/kg; in series [16], 49 mL/min/kg. The peak level in series [11] (Cmax) was 430 nM. Moreover, the Papp A→B in series [15] turned out to be 0.047 ×10⁻⁶ cm/s. Besides, in [17], the Papp B→A turned out to be 0.102 ×10⁻⁶ cm/s. For the same molecule, the Time entry in series [20] is on record as “<= 8 hr”. This molecule registered a solubility in series [21] of 11.1 µg/mL (≈ 24.2 µM). Also, the mean residence time MRT in series [23] amounted to 1.1 h.

The IC50 is the midpoint of a concentration-inhibition curve. The low end stands for greater potency, the high end for weaker potency. For orientation: AUC means the area under the concentration-time curve, a measure of exposure. A word on the bioavailability: it is dose-corrected exposure relative to a reference, in per cent. Lower therefore signals little systemic uptake. As usually defined, the Cmax is the maximum level reached in the sampled fluid or tissue. As a reminder, the Papp A→B is how fast a substance crosses the layer from the apical side. For orientation: Papp B→A means how fast a substance crosses the layer from the basolateral side. What is called solubility is the concentration that dissolves in the medium under given conditions. The low end stands for a poorly soluble substance, the high end for a readily soluble substance. One may read the MRT as a mean duration of stay, worked out from the concentration-time curve.
